Laboratory results from ChEMBL document CHEMBL1137225, “Synthesis of analogues of Congo red and evaluation of their anti-prion activity” (2004).

Tests used:
Type in all cases: functional
[1] = molecular target: Major prion protein (Mus musculus) (UniProt P04925); assay: Inhibition of PrP-res formation in SMB (Scrapie mouse brain) cells at 10 uM
Procedure, shortened: (§1)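 Persistently scrapie-infected mouse SMB cells in 199 medium with 10% FCS, 5% newborn calf serum, 37 °C, 5% CO2; plated at 50% confluency, attached 24 h, then given fresh medium with compound diluted from 10 mM DMSO stock for 4 days. Lysates digested with proteinase K (80 μg/mL, 1 h, 37 °C); PrP-res detected by DR1 western blot, ECL, densitometry.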

[2] = molecular target: Major prion protein (Mus musculus) (UniProt P04925); assay: Inhibition of PrPC polymerization by PrP-res at 100 uM; set-up: scale not given: the % may be the effect or the level left
Procedure, shortened: (§2)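 Substrate recombinant mouse PrP refolded without metal ions (50 μg), preincubated with compound (100 μM) in 500 μL H2O pH 6.5 for 30 min; seeded with aged Mn2+-refolded mouse PrP (10 μg). Turbidity read at 325 nm (5-mm cuvette) immediately and after 5 min; absorbance increase expressed as percentage of DMSO control.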

[3] = (§3) Compound was tested for the inhibition of PrP-res formation in SMB cells at 50 uM; details: Mus musculus; procedure, shortened: as §1
SMB = assay: as §3; details: Mus musculus; procedure, shortened: as §1
[4] = Effective dose required for the inhibition of PrP-res formation in SMB cells; details: Mus musculus, read-out: ED50 (the source's name); procedure, shortened: as §1
[5] = Effective dose required for the inhibition of PrP-res formation in SMB cells; value ranges from 25-50 nM; details: Mus musculus, read-out: ED50 (the source's name); procedure, shortened: as §1
[6] = Compound was tested for the ability to inhibit the polymerization of PrPC by PrP-res at 100 uM; value ranges from 17-50 %; set-up: scale not given: the % may be the effect or the level left; procedure, shortened: as §2
[7] = Compound was tested for the inhibition of PrP-res formation in SMB cells at 2 uM; details: Mus musculus; procedure, shortened: as §1

Sequence of Major prion protein (Mus musculus) (P04925 whole entry): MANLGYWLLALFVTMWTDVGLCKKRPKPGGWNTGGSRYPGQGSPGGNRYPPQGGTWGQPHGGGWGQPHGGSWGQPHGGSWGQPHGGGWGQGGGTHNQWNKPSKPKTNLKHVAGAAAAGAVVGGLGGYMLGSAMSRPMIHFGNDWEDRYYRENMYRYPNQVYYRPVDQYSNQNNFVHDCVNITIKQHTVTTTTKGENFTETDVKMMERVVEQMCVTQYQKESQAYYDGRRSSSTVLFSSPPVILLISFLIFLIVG

Structure (SMILES) | inhibition [1] | Control [2] | further results
C(=N\c1ccccc1)/c1ccc(-c2ccc(/C=N/c3ccccc3)cc2)cc1 | Negative | 315% | –
COc1ccc(C(=O)O)cc1NS(=O)(=O)c1ccc(-c2ccc(S(=O)(=O)Nc3cc(C(=O)O)ccc3OC)cc2)cc1 | Negative | 62% | inhibition at 50 µM [3]: 33%
O=C(O)c1cc(NS(=O)(=O)c2ccc(-c3ccc(S(=O)(=O)Nc4cc(C(=O)O)cc(C(=O)O)c4)cc3)cc2)cc(C(=O)O)c1 | Negative | 2% | inhibition (SMB): Negative
COC(=O)c1ccc(NC(=O)c2ccc(C(=O)Nc3ccc(C(=O)OC)cc3O)cc2)c(O)c1 | Positive | 62% | EC50 [4]: 5000 nM
Oc1ccccc1/N=C/c1ccc(/C=N/c2ccccc2O)cc1 | Negative | 85% | –
Oc1ccc(/N=C/c2ccc(/C=N/c3ccc(O)cc3)cc2)cc1 | Negative | 240% | –
C(=N\c1ccccc1)/c1ccc(/C=N/c2ccccc2)cc1 | Negative | – | –
O=C(Nc1ccc([N+](=O)[O-])cc1O)c1ccc(C(=O)Nc2ccc([N+](=O)[O-])cc2O)cc1 | Negative | 15% | –
N#Cc1ccc(/N=C/c2ccc(/C=N/c3ccc(C#N)cc3)cc2)cc1 | Positive | 81% | EC50 [4]: 500 nM
O=C(O)c1cc(/N=C/c2ccc(/C=N/c3ccc(O)c(C(=O)O)c3)cc2)ccc1O | Negative | 53% | –
O=C(O)c1ccc(NS(=O)(=O)c2ccc(-c3ccc(S(=O)(=O)Nc4ccc(C(=O)O)cc4O)cc3)cc2)c(O)c1 | Negative | 12% | inhibition (SMB): Negative
O=C(Oc1ccccc1)c1ccc(/N=C/c2ccc(/C=N/c3ccc(C(=O)Oc4ccccc4)c(O)c3)cc2)cc1O | Negative | 113% | inhibition (SMB): Negative
N#Cc1ccc(NC(=O)c2ccc(C(=O)Nc3ccc(C#N)cc3)cc2)cc1 | Negative | 68% | –
N#Cc1ccc(/N=C/c2ccc(/C=N/c3ccc(C#N)c4ccccc34)cc2)c2ccccc12 | Negative | 148% | –
O=C(O)c1cc(/C=C/c2ccc(/C=C/c3ccc(O)c(C(=O)O)c3)cc2)ccc1O | Negative | 72% | inhibition at 50 µM [3]: 3%
O=C(O)c1ccc(/N=C/c2ccc(-c3ccc(/C=N/c4ccc(C(=O)O)cc4O)cc3)cc2)c(O)c1 | Positive | 62% | –
COC(=O)c1ccc(NC(=O)c2ccc(-c3ccc(C(=O)Nc4ccc(C(=O)OC)c(OC)c4)cc3)cc2)cc1OC | Positive | 70% | EC50 [4]: 250 nM
COC(=O)c1cc(NC(=O)c2ccc(-c3ccc(C(=O)Nc4ccc(O)c(C(=O)OC)c4)cc3)cc2)ccc1O | Positive | 249% | EC50 [4]: 5000 nM
O=C(Oc1ccccc1)c1ccc(NS(=O)(=O)c2ccc(-c3ccc(S(=O)(=O)Nc4ccc(C(=O)Oc5ccccc5)c(O)c4)cc3)cc2)cc1O | Negative | 90% | inhibition (SMB): Negative
COC(=O)c1ccc(NS(=O)(=O)c2ccc(-c3ccc(S(=O)(=O)Nc4ccc(C(=O)OC)cc4O)cc3)cc2)c(O)c1 | Negative | 30% | inhibition at 50 µM [3]: 77%
O=C(Nc1ccc([N+](=O)[O-])cc1O)c1ccc(-c2ccc(C(=O)Nc3ccc([N+](=O)[O-])cc3O)cc2)cc1 | Negative | 160% | –
Oc1ccc(/N=C/c2ccc(-c3ccc(/C=N/c4ccc(O)cc4)cc3)cc2)cc1 | Positive | 104% | EC50 [4]: 250 nM
O=C(O)c1cc(NC(=O)c2ccc(C(=O)Nc3cc(C(=O)O)cc(C(=O)O)c3)cc2)cc(C(=O)O)c1 | Negative | 1% | –
COC(=O)c1ccc(OC)c(/N=C/c2ccc(/C=N/c3cc(C(=O)OC)ccc3OC)cc2)c1 | Negative | 47% | inhibition (SMB): Negative
COC(=O)c1ccc(NC(=O)c2ccc(-c3ccc(C(=O)Nc4ccc(C(=O)OC)cc4O)cc3)cc2)c(O)c1 | Positive | – | EC50 [5]: 50 nM; Control [6]: 50%
COc1cc(NC(=O)c2ccc(-c3ccc(C(=O)Nc4ccc(C(=O)O)c(OC)c4)cc3)cc2)ccc1C(=O)O | Negative | 472% | –
Oc1ccccc1NCc1ccc(CNc2ccccc2O)cc1 | Positive | 240% | EC50 [4]: 2500 nM

Structure (SMILES) | inhibition [1] | Control [2] | further results
N#Cc1ccc(NC(=O)c2ccc(-c3ccc(C(=O)Nc4ccc(C#N)cc4)cc3)cc2)cc1 | Negative | 196% | –
CCOC(=O)c1ccc(/N=C/c2ccc(/C=N/c3ccc(C(=O)OCC)c(O)c3)cc2)cc1O | Negative | 92% | –
COC(=O)c1ccc(OC)c(NC(=O)c2ccc(C(=O)Nc3cc(C(=O)OC)ccc3OC)cc2)c1 | Negative | 70% | –
COC(=O)c1ccc(NC(=O)c2ccc(-c3ccc(C(=O)Nc4ccc(C(=O)OC)c(O)c4)cc3)cc2)cc1O | Negative | NR | –
COC(=O)c1ccc(/N=C/c2ccc(-c3ccc(/C=N/c4ccc(C(=O)OC)cc4O)cc3)cc2)c(O)c1 | Negative | 49% | inhibition at 50 µM [3]: 53%
COC(=O)c1ccc(NC(=O)c2ccc(C(=O)Nc3ccc(C(=O)OC)cc3)cc2)cc1 | Negative | 100% | –
COc1ccc(C(=O)O)cc1/N=C/c1ccc(/C=N/c2cc(C(=O)O)ccc2OC)cc1 | Negative | 11% | –
Oc1ccccc1/N=C/c1ccc(-c2ccc(/C=N/c3ccccc3O)cc2)cc1 | Negative | 281% | –
O=C(Nc1ccccc1)c1ccc(-c2ccc(C(=O)Nc3ccccc3)cc2)cc1 | Negative | 171% | –
COC(=O)c1cc(NC(=O)c2ccc(C(=O)Nc3cc(C(=O)OC)cc(C(=O)OC)c3)cc2)cc(C(=O)OC)c1 | Positive | 147% | EC50 [4]: 250 nM
COC(=O)c1ccc(OC)c(/N=C/c2ccc(-c3ccc(/C=N/c4cc(C(=O)OC)ccc4OC)cc3)cc2)c1 | Negative | – | –
O=C(O)c1ccc(/N=C/c2ccc(/C=N/c3ccc(C(=O)O)cc3)cc2)cc1 | Negative | 12% | –
Cc1ccc(/N=C/c2ccc(/C=N/c3ccc(C)cc3O)cc2)c(O)c1 | Negative | 230% | –
O=C(O)c1ccc(/N=C/c2ccc(/C=N/c3ccc(C(=O)O)cc3O)cc2)c(O)c1 | Negative | 35% | inhibition (SMB): Negative
O=C(O)c1ccc(C/N=C/c2ccc(/C=N/Cc3ccc(C(=O)O)cc3)cc2)cc1 | Negative | 117% | –
COC(=O)c1ccc(OC)c(NS(=O)(=O)c2ccc(-c3ccc(S(=O)(=O)Nc4cc(C(=O)OC)ccc4OC)cc3)cc2)c1 | Negative | 77% | inhibition (SMB): Negative
COC(=O)c1ccc(/N=C/c2ccc(/C=N/c3ccc(C(=O)OC)c(O)c3)cc2)cc1O | Negative | 113% | –
O=C(Nc1ccccc1O)c1ccc(-c2ccc(C(=O)Nc3ccccc3O)cc2)cc1 | Negative | 430% | –
COC(=O)c1ccc(OC)c(NCc2ccc(CNc3cc(C(=O)OC)ccc3OC)cc2)c1 | Positive | 20% | EC50 [4]: 250 nM
COC(=O)c1ccc(NCc2ccc(CNc3ccc(C(=O)OC)cc3O)cc2)c(O)c1 | Positive | 166% | EC50 [4]: 75 nM
O=C(Nc1ccccc1)c1ccc(C(=O)Nc2ccccc2)cc1 | Negative | 54% | –
O=[N+]([O-])c1ccc(/N=C/c2ccc(/C=N/c3ccc([N+](=O)[O-])cc3O)cc2)c(O)c1 | Negative | 109% | –
Oc1ccc(/C=C/c2ccc(/C=C/c3ccc(O)cc3)cc2)cc1 | – | – | inhibition at 2 µM [7]: 5%
COC(=O)c1cc(/N=C/c2ccc(/C=N/c3ccc(O)c(C(=O)OC)c3)cc2)ccc1O | Negative | – | –
CCOC(=O)c1cc(/N=C/c2ccc(/C=N/c3ccc(O)c(C(=O)OCC)c3)cc2)ccc1O | Negative | 60% | –
COC(=O)c1ccc(/N=C/c2ccc(/C=N/c3ccc(C(=O)OC)cc3O)cc2)c(O)c1 | Negative | 140% | inhibition (SMB): Negative
O=C(O)c1ccc(NCc2ccc(CNc3ccc(C(=O)O)cc3O)cc2)c(O)c1 | Negative | 79% | –
